In ChEMBL document CHEMBL3860041, “Synthesis, biological evaluation and molecular modeling study of some new methoxylated 2-benzylthio-quinazoline-4(3H)-ones as nonclassical antifolates” (Bioorg Med Chem Lett, 2016):

What was measured:
Type in all cases: functional
[1] = Growth inhibition of human M14 cells at 10 uM after 48 hrs by SRB assay relative to control; settings: M14, 48 h, read-out: GI
Summary of the method: (§1)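 NCI 60-cell-line panel, nine tumor subpanels; compounds tested at a single dose of 10 μM in the primary screen.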

[2] = Growth inhibition of human SNB75 cells at 10 uM after 48 hrs by SRB assay relative to control; settings: SNB-75, 48 h, read-out: GI
Summary of the method: (§2)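 Primary screen across the full NCI 60 human tumour cell line panel, which covers nine tumour subpanels. A single dose of 10 μM was applied to each line, and growth was recorded for each cell line.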

Cancer cell lines [3] = experiment: Potency index, ratio of 5-fluorouracil GI50 to compound GI50 for human non-small cell lung cancer cells
Summary of the method: (§3)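 GI50 for each cell line came from NCI panel testing over a 5-log dose range, with 5-fluorouracil tested alongside as the reference drug. The index relates the 5-fluorouracil GI50 to the compound GI50 within each tumour subpanel.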

[4] = Growth inhibition of human melanoma cells after 48 hrs by SRB assay; settings: Melanoma cell
Summary of the method: (§4)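 Follow-up NCI panel testing over a 5-log dose range for each cell line. GI50, TGI and LC50 were monitored, with 5-fluorouracil run as the positive control. Values are grouped by tumour subpanel.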

Cancer cell lines [5] = experiment: Potency index, ratio of 5-fluorouracil GI50 to compound GI50 for human CNS cancer cells; summary of the method: as §3
[6] = Growth inhibition of human KM12 cells at 10 uM after 48 hrs by SRB assay relative to control; settings: KM12, 48 h, read-out: GI; summary of the method: as §1
[7] = Growth inhibition of human CNS cancer cells after 48 hrs by SRB assay; settings: Cancer cell lines
Summary of the method: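 Five-log dose range against NCI tumor cell lines, monitoring GI50, TGI and LC50 for each cell line; MG-MID values derived across the panel; 5-fluorouracil positive control.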

Cancer cell lines [8] = experiment: Potency index, ratio of 5-fluorouracil GI50 to compound GI50 for human renal cancer cells; summary of the method: as §3
[9] = Growth inhibition of human ovarian cancer cells after 48 hrs by SRB assay; settings: Cancer cell lines; summary of the method: as §4
[10] = Growth inhibition of human HOP62 cells at 10 uM after 48 hrs by SRB assay relative to control; settings: HOP-62, 48 h, read-out: GI; summary of the method: as §1
[11] = Growth inhibition of human OVCAR5 cells at 10 uM after 48 hrs by SRB assay relative to control; settings: OVCAR-5, 48 h, read-out: GI; summary of the method: as §1
[12] = Growth inhibition of human PC3 cells at 10 uM after 48 hrs by SRB assay relative to control; settings: PC-3, 48 h, read-out: GI; summary of the method: as §1
[13] = Growth inhibition of human UO31 cells at 10 uM after 48 hrs by SRB assay relative to control; settings: UO-31, 48 h, read-out: GI; summary of the method: as §2
[14] = Growth inhibition of human IGROV1 cells at 10 uM after 48 hrs by SRB assay relative to control; settings: IGROV-1, 48 h, read-out: GI; summary of the method: as §1
[15] = Growth inhibition of human A549 cells at 10 uM after 48 hrs by SRB assay relative to control; settings: A549, 48 h, read-out: GI; summary of the method: as §1
[16] = Growth inhibition of human colon cancer cells after 48 hrs by SRB assay; settings: Cancer cell lines; summary of the method: as §4
[17] = Growth inhibition of human HCC2998 cells at 10 uM after 48 hrs by SRB assay relative to control; settings: HCC 2998, 48 h, read-out: GI; summary of the method: as §1
[18] = Growth inhibition of human ACHN cells at 10 uM after 48 hrs by SRB assay relative to control; settings: read-out: GI; summary of the method: as §1
[19] = Growth inhibition of human A498 cells at 10 uM after 48 hrs by SRB assay relative to control; settings: A498, 48 h, read-out: GI; summary of the method: as §1
[20] = Growth inhibition of human HCT116 cells at 10 uM after 48 hrs by SRB assay relative to control; settings: HCT-116, 48 h, read-out: GI; summary of the method: as §1
Melanoma cell = experiment: Potency index, ratio of 5-fluorouracil GI50 to compound GI50 for human melanoma cells; summary of the method: as §3
[21] = Growth inhibition of human MALME-3M cells at 10 uM after 48 hrs by SRB assay relative to control; settings: read-out: GI; summary of the method: as §1
[22] = Growth inhibition of human SK-MEL-2 cells at 10 uM after 48 hrs by SRB assay relative to control; settings: SK-MEL-2, 48 h, read-out: GI; summary of the method: as §2
[23] = Growth inhibition of human HCT15 cells at 10 uM after 48 hrs by SRB assay relative to control; settings: HCT-15, 48 h, read-out: GI; summary of the method: as §1
[24] = Growth inhibition of human Caki1 cells at 10 uM after 48 hrs by SRB assay relative to control; settings: CAKI-1, 48 h, read-out: GI; summary of the method: as §1
[25] = Growth inhibition of human MDA-MB-468 cells at 10 uM after 48 hrs by SRB assay relative to control; settings: MDA-MB-468, 48 h, read-out: GI; summary of the method: as §1
[26] = Growth inhibition of human NCI-H460 cells at 10 uM after 48 hrs by SRB assay relative to control; settings: NCI-H460, 48 h, read-out: GI; summary of the method: as §1
[27] = Growth inhibition of human BT549 cells at 10 uM after 48 hrs by SRB assay relative to control; settings: BT-549, 48 h, read-out: GI; summary of the method: as §1
[28] = Growth inhibition of human SN12C cells at 10 uM after 48 hrs by SRB assay relative to control; settings: read-out: GI; summary of the method: as §2
[29] = Growth inhibition of human UACC257 cells at 10 uM after 48 hrs by SRB assay relative to control; settings: UACC-257, 48 h, read-out: GI; summary of the method: as §2
[30] = Growth inhibition of human 786-0 cells at 10 uM after 48 hrs by SRB assay relative to control; settings: 786-0, 48 h, read-out: GI; summary of the method: as §1
[31] = Growth inhibition of human SK-MEL-28 cells at 10 uM after 48 hrs by SRB assay relative to control; settings: SK-MEL-28, 48 h, read-out: GI; summary of the method: as §2
[32] = Growth inhibition of human RPMI8226 cells at 10 uM after 48 hrs by SRB assay relative to control; settings: RPMI-8226, 48 h, read-out: GI; summary of the method: as §1
[33] = Growth inhibition of human SR cells at 10 uM after 48 hrs by SRB assay relative to control; settings: read-out: GI; summary of the method: as §2
[34] = Growth inhibition of human HT-29 cells at 10 uM after 48 hrs by SRB assay relative to control; settings: HT-29, 48 h, read-out: GI; summary of the method: as §1
[35] = Growth inhibition of human SW620 cells at 10 uM after 48 hrs by SRB assay relative to control; settings: SW-620, 48 h, read-out: GI; summary of the method: as §2
[36] = Growth inhibition of human HOP92 cells at 10 uM after 48 hrs by SRB assay relative to control; settings: HOP-92, 48 h, read-out: GI; summary of the method: as §1

With `COc1ccc(-n2c(SCc3cc(OC)c(OC)c(OC)c3)nc3ccc(C)cc3c2=O)cc1` the inhibition of growth at 10 µM [1] was 46.2%, the inhibition of growth at 10 µM [2] was 55.6% and the RatioGI50 (Cancer cell lines [3]) was 2 - 10. The GI50 [4] was 19.7 µM, the LC50 [4] was > 100 µM and the TGI [4] was 89.4 µM. The RatioGI50 (Cancer cell lines [5]) was 2 - 10, the inhibition of growth at 10 µM [6] was 64.7% and the GI50 [7] was 30.9 µM. The LC50 (lethal concentration, 50% net cell kill) [7] was > 100 µM, the TGI [7] was > 100 µM and the RatioGI50 (Cancer cell lines [8]) was 2 - 10. For the same compound, the GI50 [9] was 46.9 µM, the LC50 (50% lethal concentration) [9] was > 100 µM and the inhibition of growth at 10 µM [10] was 34.8%. The inhibition of growth at 10 µM [11] was 19.4%, the inhibition of growth at 10 µM [12] was 25% and the inhibition of growth at 10 µM [13] was 52.8%. The inhibition of growth at 10 µM [14] was 38%, the inhibition of growth at 10 µM [15] was 49% and the GI50 [16] was 18.2 µM. The LC50 [16] was > 100 µM, the TGI [16] was > 100 µM and the inhibition of growth at 10 µM [17] was 24.3%. It also gave an inhibition of growth at 10 µM [18] of 33.3%, an inhibition of growth at 10 µM [19] of 62% and an inhibition of growth at 10 µM [20] of 65.1%. The RatioGI50 (Melanoma cell) was 2 - 10, the inhibition of growth at 10 µM [21] was 40.4% and the inhibition of growth at 10 µM [22] was 35.3%. It also gave an inhibition of growth at 10 µM [23] of 66.4%, an inhibition of growth at 10 µM [24] of 45.8% and an inhibition of growth at 10 µM [25] of 53.2%. For the same compound, the inhibition of growth at 10 µM [26] was 26.2%, the inhibition of growth at 10 µM [27] was 28.6% and the inhibition of growth at 10 µM [28] was 17.8%. It also gave an inhibition of growth at 10 µM [29] of 22.7%, an inhibition of growth at 10 µM [30] of 15.9% and an inhibition of growth at 10 µM [31] of 26%. The inhibition of growth at 10 µM [32] was < 10%, the inhibition of growth at 10 µM [33] was 77% and the inhibition of growth at 10 µM [34] was 78.1%. For the same compound, the inhibition of growth at 10 µM [35] was 50.7% and the inhibition of growth at 10 µM [36] was < 10%.

For `COc1ccc(-n2c(SCc3cc(OC)c(OC)c(OC)c3)nc3ccc(C)cc3c2=O)c(OC)c1`, the inhibition of growth at 10 µM [1] was 88.8%, the inhibition of growth at 10 µM [2] was 70.4% and the RatioGI50 (Cancer cell lines [3]) was 2 - 10. The GI50 [4] was 4.2 µM, the LC50 [4] was 89.9 µM and the TGI [4] was 77.4 µM. The RatioGI50 (Cancer cell lines [5]) was 2 - 10, the inhibition of growth at 10 µM [6] was 81.9% and the GI50 [7] was 9.6 µM. For the same compound, the LC50 (lethal concentration, 50% net cell kill) [7] was > 100 µM, the TGI [7] was 84.6 µM and the RatioGI50 (Cancer cell lines [8]) was 2 - 10. The GI50 [9] was 5.1 µM, the LC50 (50% lethal concentration) [9] was > 100 µM and the TGI [9] was 86.7 µM. The inhibition of growth at 10 µM [10] was 52.6%, the inhibition of growth at 10 µM [11] was 56.8% and the inhibition of growth at 10 µM [12] was 91.3%. It also gave an inhibition of growth at 10 µM [13] of 81.8%, an inhibition of growth at 10 µM [14] of 64.3% and an inhibition of growth at 10 µM [15] of 81.1%. The GI50 [16] was 4.4 µM, the LC50 [16] was > 100 µM and the TGI [16] was 87.4 µM. For the same compound, the inhibition of growth at 10 µM [17] was 54.5%, the inhibition of growth at 10 µM [18] was 55.1% and the inhibition of growth at 10 µM [20] was 81.9%. For the same compound, the RatioGI50 (Melanoma cell) was 2 - 10, the inhibition of growth at 10 µM [21] was 74.5% and the inhibition of growth at 10 µM [22] was < 10%. For the same compound, the inhibition of growth at 10 µM [23] was 76.4%, the inhibition of growth at 10 µM [24] was 86.7% and the inhibition of growth at 10 µM [25] was 83%. It also gave an inhibition of growth at 10 µM [26] of 95.4%, an inhibition of growth at 10 µM [27] of 67.9% and an inhibition of growth at 10 µM [28] of 54.8%. The inhibition of growth at 10 µM [29] was < 10%, the inhibition of growth at 10 µM [30] was 70.4% and the inhibition of growth at 10 µM [31] was 59.2%. For the same compound, the inhibition of growth at 10 µM [33] was 92.3%, the inhibition of growth at 10 µM [34] was 88.8% and the inhibition of growth at 10 µM [35] was 27.9%. The inhibition of growth at 10 µM [36] was 77.3%.
